Source: ChEMBL document CHEMBL4145567, “Natural Stilbenoids Have Anti-Inflammatory Properties in Vivo and Down-Regulate the Production of Inflammatory Mediators NO, IL6, and MCP1 Possibly in a PI3K/Akt-Dependent Manner” (J Nat Prod, 2018)
Activity calls are given as the source filed them. The rule behind the calls is not given here.

Key:
J774 [1] = experiment: Inhibition of PI3K/Akt in mouse J774 cells assessed as reduction in LPS-induced Akt phosphorylation at Ser473 at 10 uM after 4 hrs by Western blot analysis; assay type: cell-based
Summary of the method: (§1)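 J774 macrophages were exposed to LPS (10 ng/mL) for 4 h with increasing compound concentrations, then lysed on ice in Tris/EDTA/Triton buffer with protease and phosphatase inhibitors. Lysate protein (20 μg) was Western blotted with an antibody against Akt phospho-S473. Chemiluminescence was quantified; mean + SEM, n = 4.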

J774 [2] = experiment: Antiinflammatory activity in mouse J774 cells assessed as reduction in LPS-induced nitric oxide production after 24 hrs by Griess assay; assay type: functional, cell-based; details: for IC50: J774, 24 h
Summary of the method: (§2)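 Confluent J774 macrophages (72 h growth, DMEM/10% FBS) were treated with LPS 10 ng/mL plus increasing compound concentrations for 24 h. NO production was followed as nitrite accumulated in the medium, measured by Griess test. The half-maximal inhibitory concentration was derived from the concentration series; n = 4.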

J774 [3] = experiment: Antiinflammatory activity in mouse J774 cells assessed as reduction in LPS-induced IL6 expression after 24 hrs by ELISA; assay type: functional, cell-based; details: for IC50: J774, 24 h
Summary of the method: (§3)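 J774 macrophages were grown 72 h to confluence in DMEM with 10% heat-inactivated FBS. Cells were stimulated with LPS (10 ng/mL) with increasing compound concentrations for 24 h. IL6 or MCP1 in the collected medium was measured by ELISA. Concentration giving 50% inhibition was taken from the concentration series; mean + SEM, n = 4.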

J774 [4] = experiment: Antiinflammatory activity in mouse J774 cells assessed as reduction in LPS-induced MCP1 expression after 24 hrs by ELISA; assay type: functional, cell-based; details: for IC50: J774, 24 h; summary of the method: as §3
Mus musculus [5] = experiment: Antiinflammatory activity in carrageenan induced C57BL/6 mouse model of inflammation assessed as reduction in paw edema at 15 mg/kg, ip pretreated for 1 to 2 hrs followed by carrageenan challenge measured after 3 to 6 hrs by plethysmometer; assay type: functional, organism-based
Summary of the method: (§4)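 Mice got compound i.p. in 10% DMSO in PBS (pH 7.4) before carrageenan. Under i.p. medetomidine (0.5 mg/kg) plus ketamine (75 mg/kg), one hindpaw received 50 μL intradermal 1.5% w/v λ-carrageenan in saline, and the contralateral paw got saline. Paw volume was measured by plethysmometer before and 3 and 6 h after. Edema = carrageenan-paw minus saline-paw volume change; n = 6–7/group.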

Mus musculus [6] = experiment: Antiinflammatory activity in carrageenan induced C57BL/6 mouse model of inflammation assessed as reduction in IL6 expression in hind paw at 15 mg/kg, ip pretreated for 1 to 2 hrs followed by carrageenan challenge measured after 6 hrs by ELISA; assay type: functional, organism-based
Summary of the method: (§5)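 Compound was given i.p. in 10% DMSO/PBS (pH 7.4) before intradermal 1.5% w/v λ-carrageenan (50 μL) into one hindpaw under anesthesia; the contralateral paw got saline. At 6 h, paw tissue was collected into 50 mM Tris pH 7.4, 150 mM NaCl with protease/phosphatase inhibitors, minced and centrifuged (10000g, 10 min). Supernatant cytokine was read by ELISA; n = 6–7/group.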

Mus musculus [7] = experiment: Antiinflammatory activity in carrageenan induced C57BL/6 mouse model of inflammation assessed as reduction in MCP1 expression in hind paw at 15 mg/kg, ip pretreated for 1 to 2 hrs followed by carrageenan challenge measured after 6 hrs by ELISA; assay type: functional, organism-based; summary of the method: as §5
J774 [8] = experiment: Inhibition of PI3K/Akt in mouse J774 cells assessed as reduction in LPS-induced Akt phosphorylation at Ser473 after 4 hrs by Western blot analysis; assay type: cell-based; summary of the method: as §1
J774 [9] = experiment: Inhibition of PI3K/Akt in mouse J774 cells assessed as reduction in LPS-induced Akt phosphorylation at Ser473 at 30 uM after 4 hrs by Western blot analysis; assay type: cell-based; summary of the method: as §1
J774 [10] = experiment: Antiinflammatory activity in mouse J774 cells assessed as reduction in LPS-induced nitric oxide production at 30 uM after 24 hrs by Griess assay; assay type: functional, cell-based; summary of the method: as §2
J774 [11] = experiment: Antiinflammatory activity in mouse J774 cells assessed as reduction in LPS-induced IL6 expression at 30 uM after 24 hrs by ELISA; assay type: functional, cell-based; summary of the method: as §3
J774 [12] = experiment: Antiinflammatory activity in mouse J774 cells assessed as reduction in LPS-induced MCP1 expression at 30 uM after 24 hrs by ELISA; assay type: functional, cell-based; summary of the method: as §3
J774 [13] = experiment: Inhibition of PI3K/Akt in mouse J774 cells assessed as reduction in LPS-induced Akt phosphorylation at Ser473 at 100 uM after 4 hrs by Western blot analysis; assay type: cell-based; summary of the method: as §1
Mus musculus [14] = experiment: Antiinflammatory activity in carrageenan induced C57BL/6 mouse model of inflammation assessed as reduction in paw edema at 30 mg/kg, ip pretreated for 1 to 2 hrs followed by carrageenan challenge measured after 3 to 6 hrs by plethysmometer; assay type: functional, organism-based; summary of the method: as §4
Mus musculus [15] = experiment: Antiinflammatory activity in carrageenan induced C57BL/6 mouse model of inflammation assessed as reduction in IL6 expression in hind paw at 30 mg/kg, ip pretreated for 1 to 2 hrs followed by carrageenan challenge measured after 6 hrs by ELISA; assay type: functional, organism-based; summary of the method: as §5
Mus musculus [16] = experiment: Antiinflammatory activity in carrageenan induced C57BL/6 mouse model of inflammation assessed as reduction in MCP1 expression in hind paw at 30 mg/kg, ip pretreated for 1 to 2 hrs followed by carrageenan challenge measured after 6 hrs by ELISA; assay type: functional, organism-based; summary of the method: as §5
Mus musculus [17] = experiment: Antiinflammatory activity in carrageenan induced C57BL/6 mouse model of inflammation assessed as reduction in paw edema at 2 mg/kg, ip pretreated for 1 to 2 hrs followed by carrageenan challenge measured after 3 to 6 hrs by plethysmometer; assay type: functional, organism-based; summary of the method: as §4
Mus musculus [18] = experiment: Antiinflammatory activity in carrageenan induced C57BL/6 mouse model of inflammation assessed as reduction in IL6 expression in hind paw at 2 mg/kg, ip pretreated for 1 to 2 hrs followed by carrageenan challenge measured after 6 hrs by ELISA; assay type: functional, organism-based; summary of the method: as §5
Mus musculus [19] = experiment: Antiinflammatory activity in carrageenan induced C57BL/6 mouse model of inflammation assessed as reduction in MCP1 expression in hind paw at 2 mg/kg, ip pretreated for 1 to 2 hrs followed by carrageenan challenge measured after 6 hrs by ELISA; assay type: functional, organism-based; summary of the method: as §5

Row | IC50 (J774 [2]) [µM] | IC50 (J774 [3]) [µM] | IC50 (J774 [4]) [µM] | Compound | inhibition (J774 [8]) | Activity (J774 [2]) | Activity (J774 [3]) | Activity (J774 [4]) | inhibition (J774 [9]) | further results
1 | 8.9 | 5.1 | 3.7 | O=c1cc(N2CCOCC2)oc2c(-c3ccccc3)cccc12 [LY-294002] |  |  |  |  |  | inhibition (J774 [1]): Active; Activity (Mus musculus [5]): Active; Activity (Mus musculus [6]): Active; Activity (Mus musculus [7]): Active
2 | 37 | 30.2 | 23.7 | COc1cc(O)cc(/C=C/c2ccccc2)c1 [PINOSYLVIN METHYL ETHER] | Dose-dependent effect | Dose-dependent effect | Dose-dependent effect | Dose-dependent effect |  | 
3 |  |  |  | C=CCOc1cc(O)cc(/C=C/c2ccccc2)c1 |  |  |  |  | Active | 
4 |  |  |  | OC[C@H]1O[C@@H](Oc2cc(O)cc(/C=C/c3ccc(O)c(O)c3)c2)[C@H](O)[C@@H](O)[C@@H]1O |  |  |  |  |  | Activity (J774 [10]): inactive; Activity (J774 [11]): inactive; Activity (J774 [12]): inactive; inhibition (J774 [13]): inactive
5 | 16.6 | 32.1 | 38.7 | Oc1cc(O)cc(/C=C/c2ccccc2)c1 [PINOSYLVIN] | Dose-dependent effect | Dose-dependent effect | Dose-dependent effect | Dose-dependent effect |  | Activity (Mus musculus [14]): Active; Activity (Mus musculus [15]): Active; Activity (Mus musculus [16]): Active
6 | 2.6 | 13 | 4 | Oc1cc(O)cc(/C=C/c2ccc(O)c(O)c2)c1 [PICEATANNOL] | Dose-dependent effect | Dose-dependent effect | Dose-dependent effect | Dose-dependent effect |  | Activity (Mus musculus [14]): Active; Activity (Mus musculus [15]): Active; Activity (Mus musculus [16]): Active
7 |  |  |  | CC(C)(C)Oc1cc(O)cc(/C=C/c2ccccc2)c1 |  |  |  |  | inactive | 
8 |  |  |  | COc1ccc(/C=C/c2cc(O)cc(O[C@@H]3O[C@H](CO)[C@@H](O)[C@H](O)[C@H]3O)c2)cc1O |  |  |  |  |  | Activity (J774 [10]): inactive; Activity (J774 [11]): inactive; Activity (J774 [12]): inactive; inhibition (J774 [13]): inactive
9 | 16.7 | 8.7 | 10.5 | COc1cc(/C=C/c2ccc(O)cc2)cc(OC)c1 [PTEROSTILBENE] | Dose-dependent effect | Dose-dependent effect | Dose-dependent effect | Dose-dependent effect |  | Activity (Mus musculus [14]): Active; Activity (Mus musculus [15]): Active; Activity (Mus musculus [16]): Active
10 |  |  |  | C[C@@H]1C[C@H]2[C@@H]3CCC4=CC(=O)C=C[C@]4(C)[C@@]3(F)[C@@H](O)C[C@]2(C)[C@@]1(O)C(=O)CO |  |  |  |  |  | Activity (Mus musculus [17]): Active; Activity (Mus musculus [18]): Active; Activity (Mus musculus [19]): Active
11 |  |  |  | Oc1cc(/C=C/c2ccccc2)cc(OCc2ccccc2)c1 |  |  |  |  | inactive | 
12 |  |  |  | CCOc1cc(O)cc(/C=C/c2ccccc2)c1 |  |  |  |  | Active | 
13 | 12.2 | 6.8 | 13.6 | Oc1ccc(/C=C/c2cc(O)cc(O)c2)cc1 [RESVERATROL] | Dose-dependent effect | Dose-dependent effect | Dose-dependent effect | Dose-dependent effect |  | 
14 |  |  |  | CCCOc1cc(O)cc(/C=C/c2ccccc2)c1 |  |  |  |  | inactive | 
15 | 103 | 99.1 | 19.4 | COc1ccc(/C=C/c2cc(O)cc(O)c2)cc1O | Dose-dependent effect | Dose-dependent effect | Dose-dependent effect | Dose-dependent effect |  | 
